According to ChEMBL document CHEMBL1781963, “Discovery of novel hepatoselective HMG-CoA reductase inhibitors for treating hypercholesterolemia: a bench-to-bedside case study on tissue selective drug distribution” (Bioorg Med Chem Lett, 2011):

Legend:
[1] = Terminal half life in human plasma at 120 mg administered as single dose; type: ADME, cell-free; conditions: read-out: beta t1/2 (converted)
Plasma [2] = assay: fCmax in human plasma at 240 mg administered as single dose; type: ADME, cell-free
Outline: (§1)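 Phase 1 single ascending oral dose in healthy volunteers, with N per dose group. Total plasma Cmax and AUC(0-∞) were measured. Free-drug exposures were derived from these using plasma protein binding (human plasma fu measured at 0.5 μg/mL).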

Plasma [3] = assay: fCmax in human plasma at 120 mg administered as single dose; type: ADME, cell-free; outline: as §1
Plasma [4] = assay: fAUC (0 to infinity) in human plasma at 10 mg administered as single dose; type: ADME, cell-free; outline: as §1
Homo sapiens [5] = assay: Inhibition of HMG-CoA reductase in human assessed as decrease in AUC (0 to 72 hrs) of mevalonate level in plasma at 240 mg administered as single dose relative to control; type: functional
[6] = Cmax in human plasma at 320 mg administered as single dose; type: ADME, organism-based; design: dose 320 mg
Outline: (§2)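 Phase 1 single ascending oral dose in healthy volunteers, about 5–6 subjects per dose. Total plasma drug Cmax and AUC(0-∞) were measured. Free-drug exposures were derived using plasma protein binding.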

Homo sapiens [7] = assay: Inhibition of HMG-CoA reductase in human assessed as decrease in AUC (0 to 24 hrs) of mevalonate level in plasma at 3 mg administered as single dose relative to control; type: functional
Rattus norvegicus = assay: Inhibition of HMG-CoA reductase in Sprague-Dawley rat assessed as reduction of mevalonate level in plasma at 10 mg/kg, po administered as single dose after 24 hrs relative to control; type: functional
[8] = Terminal half life in human plasma at 320 mg administered as single dose; type: ADME, cell-free; conditions: read-out: beta t1/2 (converted)
Homo sapiens [9] = assay: Inhibition of HMG-CoA reductase in human assessed as decrease in AUC (0 to 24 hrs) of mevalonate level in plasma at 240 mg administered as single dose relative to control; type: functional
Plasma [10] = assay: fAUC (0 to infinity) in human plasma at 120 mg administered as single dose; type: ADME, cell-free; outline: as §1
L6 = assay: Inhibition of cholesterol synthesis in rat L6 cells assessed as reduction of [14C]-cholesterol level using [14C]-acetic acid preincubated for 3 hrs before addition of [14C]-acetic acid by scintillation counting; type: functional, cell-based
Outline: (§3)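 Cholesterol synthesis inhibition measured in rat hepatocytes and rat myocyte cell line, giving IC50 for each. Mean ± SEM of n ≥ 2 independent determinations.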

[11] = AUC (0 to infinity) in human plasma at 240 mg administered as single dose; type: ADME, cell-free; design: dose 240 mg, time infinity; outline: as §2
[12] = AUC (0 to infinity) in human plasma at 320 mg administered as single dose; type: ADME, cell-free; design: dose 320 mg, time infinity; outline: as §2
[13] = AUC (0 to infinity) in human plasma at 120 mg administered as single dose; type: ADME, cell-free; design: dose 120 mg, time infinity; outline: as §2
[14] = AUC (0 to infinity) in human plasma at 10 mg administered as single dose; type: ADME, cell-free; design: dose 10 mg, time infinity; outline: as §2
Hepatocyte = assay: Inhibition of cholesterol synthesis in rat hepatocytes assessed as reduction of [14C]-cholesterol level using [14C]-acetic acid preincubated for 4 hrs before addition of [14C]-acetic acid by liquid scintillation counting; type: functional, cell-based; outline: as §3
Plasma [15] = assay: fCmax in human plasma at 10 mg administered as single dose; type: ADME, cell-free; outline: as §1
Homo sapiens [16] = assay: Inhibition of HMG-CoA reductase in human assessed as decrease in AUC (0 to 24 hrs) of mevalonate level in plasma at 80 mg administered as single dose relative to control; type: functional
Homo sapiens [17] = assay: Inhibition of HMG-CoA reductase in human assessed as decrease in AUC (0 to 24 hrs) of mevalonate level in plasma at 1 mg administered as single dose relative to control; type: functional
Liver = assay: Ratio of fAUC (0 to 24 hrs) in liver to plasma in Sprague-Dawley rat at 25 mg/kg, po; type: ADME, organism-based; design: dose 25 mg/kg, route oral; conditions: other tissue
Outline: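 Sprague-Dawley rats given a single oral dose (10 or 25 mg/kg). Free drug measured in liver and plasma at 0, 0.5, 1, 2, 3, 4, 7 and 24 h, n = 3/time point.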

[18] = Terminal half life in human plasma at 20 mg administered as single dose; type: ADME, cell-free; conditions: read-out: beta t1/2 (converted)
Homo sapiens [19] = assay: Inhibition of HMG-CoA reductase in human assessed as decrease in AUC (0 to 72 hrs) of mevalonate level in plasma at 1 mg administered as single dose relative to control; type: functional
Homo sapiens [20] = assay: Inhibition of HMG-CoA reductase in human assessed as decrease in AUC (0 to 72 hrs) of mevalonate level in plasma at 5 mg administered as single dose relative to control; type: functional
Homo sapiens [21] = assay: Inhibition of HMG-CoA reductase in human assessed as decrease in AUC (0 to 72 hrs) of mevalonate level in plasma at 80 mg administered as single dose relative to control; type: functional
Plasma [22] = assay: fAUC (0 to infinity) in human plasma at 80 mg administered as single dose; type: ADME, cell-free; outline: as §1
[23] = Cmax in human plasma at 80 mg administered as single dose; type: ADME, organism-based; design: dose 80 mg; outline: as §2
[24] = AUC (0 to infinity) in human plasma at 1 mg administered as single dose; type: ADME, cell-free; design: dose 1 mg, time infinity; outline: as §2
[25] = Terminal half life in human plasma at 160 mg administered as single dose; type: ADME, cell-free; conditions: read-out: beta t1/2 (converted)
Plasma [26] = assay: fCmax in human plasma at 1 mg administered as single dose; type: ADME, cell-free; outline: as §1
[27] = Terminal half life in human plasma at 1 mg administered as single dose; type: ADME, cell-free; conditions: read-out: beta t1/2 (converted)
[28] = AUC (0 to infinity) in human plasma at 5 mg administered as single dose; type: ADME, cell-free; design: dose 5 mg, time infinity; outline: as §2
Plasma [29] = assay: fCmax in human plasma at 5 mg administered as single dose; type: ADME, cell-free; outline: as §1
Plasma [30] = assay: fAUC (0 to infinity) in human plasma at 5 mg administered as single dose; type: ADME, cell-free; outline: as §1
Homo sapiens [31] = assay: Inhibition of HMG-CoA reductase in human assessed as decrease in AUC (0 to 24 hrs) of mevalonate level in plasma at 5 mg administered as single dose relative to control; type: functional
[32] = AUC (0 to infinity) in human plasma at 80 mg administered as single dose; type: ADME, cell-free; design: dose 80 mg, time infinity; outline: as §2
Plasma [33] = assay: fAUC (0 to infinity) in human plasma at 160 mg administered as single dose; type: ADME, cell-free; outline: as §1
Plasma [34] = assay: fCmax in human plasma at 20 mg administered as single dose; type: ADME, cell-free; outline: as §1
[35] = Cmax in human plasma at 160 mg administered as single dose; type: ADME, organism-based; design: dose 160 mg; outline: as §2
[36] = AUC (0 to infinity) in human plasma at 20 mg administered as single dose; type: ADME, cell-free; design: dose 20 mg, time infinity; outline: as §2
[37] = Terminal half life in human plasma at 80 mg administered as single dose; type: ADME, cell-free; conditions: read-out: beta t1/2 (converted)
Homo sapiens [38] = assay: Inhibition of HMG-CoA reductase in human assessed as decrease in AUC (0 to 72 hrs) of mevalonate level in plasma at 20 mg administered as single dose relative to control; type: functional
Homo sapiens [39] = assay: Inhibition of HMG-CoA reductase in human assessed as decrease in AUC (0 to 24 hrs) of mevalonate level in plasma at 20 mg administered as single dose relative to control; type: functional
[40] = Cmax in human plasma at 10 mg administered qd for 14 days; type: ADME, organism-based; design: dose 10 mg

`O=C([O-])C[C@H](O)C[C@H](O)CCn1c(-c2ccc(F)cc2)nc(C(=O)NCc2cccc(F)c2)c1C1CC1.[Na+]` gave a half-life [1] of 3.07 h, a fCmax (Plasma [2]) of 2.69 ng/mL and a fCmax (Plasma [3]) of 0.96 ng/mL. For the same compound, the fAUC (Plasma [4]) was 0.786 ng·h/mL, the “inhibition (INH)” value (Homo sapiens [5]) was -30% and the Cmax [6] was 44.1 ng/mL. For the same compound, the “inhibition (INH)” value (Homo sapiens [7]) was -5%, the inhibition in vivo at 10 mg/kg (Rattus norvegicus) was 47% and the half-life [8] was 7.36 h. The “inhibition (INH)” value (Homo sapiens [9]) was -56%, the fAUC (Plasma [10]) was 3.63 ng·h/mL and the IC50 (L6) was 444 nM. It also gave an AUC(0-inf) [11] of 27.2 ng·h/mL, an AUC(0-inf) [12] of 36 ng·h/mL and an AUC(0-inf) [13] of 12.5 ng·h/mL. The AUC(0-inf) [14] was 2.71 ng·h/mL, the IC50 (Hepatocyte) was 0.1 nM and the fCmax (Plasma [15]) was 0.1 ng/mL.
With `Cc1ccc(CNC(=O)c2nn(-c3ccc(F)cc3)c(CC[C@@H](O)C[C@@H](O)CC(=O)O)c2C(C)C)cc1` the “inhibition (INH)” value (Homo sapiens [16]) was -65%, the “inhibition (INH)” value (Homo sapiens [17]) was -16% and the Ratio (Liver) was 128. For the same compound, the half-life [18] was 5.27 h, the “inhibition (INH)” value (Homo sapiens [19]) was -8% and the “inhibition (INH)” value (Homo sapiens [20]) was 3%. The “inhibition (INH)” value (Homo sapiens [21]) was -29%, the fAUC (Plasma [22]) was 602 ng·h/mL and the Cmax [23] was 4480 ng/mL. The AUC(0-inf) [24] was 78.5 ng·h/mL, the half-life [25] was 8.87 h and the fCmax (Plasma [26]) was 1.71 ng/mL. It also gave a half-life [27] of 2.55 h, an AUC(0-inf) [28] of 434 ng·h/mL and a fCmax (Plasma [29]) of 10 ng/mL. The fAUC (Plasma [30]) was 22.1 ng·h/mL, the “inhibition (INH)” value (Homo sapiens [31]) was -13% and the AUC(0-inf) [32] was 11800 ng·h/mL. It also gave a fAUC (Plasma [33]) of 1280 ng·h/mL, a fCmax (Plasma [34]) of 37.7 ng/mL and a Cmax [35] of 6810 ng/mL. For the same compound, the AUC(0-inf) [36] was 1930 ng·h/mL, the half-life [37] was 6.28 h and the “inhibition (INH)” value (Homo sapiens [38]) was -17%. The “inhibition (INH)” value (Homo sapiens [39]) was -34%.
`CC(C)c1nc(N(C)S(C)(=O)=O)nc(-c2ccc(F)cc2)c1/C=C/[C@@H](O)C[C@@H](O)CC(=O)O` [ROSUVASTATIN] gave a Cmax [40] of 4.58 ng/mL.
